Experiments:
Hepatitis C virus [1] = assay: Antiviral activity against Hepatitis C virus subtype 1b infected in human HuH5.2 cells assessed as inhibition of virus-induced cytopathic effect; assay type: functional, organism-based, Hepacivirus hominis; conditions: genotype 1b, Huh-5-2
How it was run: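 Eight-step 1:2 dilution series, 72 h at 37 °C. Cells lysed and luciferase luminescence read, expressed as % of untreated controls. EC50 taken from the dose-response curve, means ± SD of at least three independent experiments.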

Hepatitis C virus [2] = assay: Inhibition of N-terminal His-tagged recombinant Hepatitis C virus subtype 1b NS5B Cdelta21 RNA dependent RNA polymerase expressed in Escherichia coli by liquid scintillation counting analysis
How it was run: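 Dose-response with 8–12 concentrations, in duplicate in two independent experiments. IC50 obtained by nonlinear regression, means ± SD.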

Hepatitis C virus [3] = assay: Inhibition of N-terminal His-tagged recombinant Hepatitis C virus subtype 1b NS5B Cdelta21 RNA dependent RNA polymerase expressed in Escherichia coli at 50 uM by liquid scintillation counting analysis
How it was run: (§1)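 N-His-tagged NS5BCΔ21 (NIH1b), purified from E. coli DH5α on Ni-NTA, 100 ng per reaction. Reaction stopped with cold TCA/pyrophosphate, products filter-precipitated and scintillation-counted. Compound tested at 50 µM, activity relative to DMSO control.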

Hepatitis C virus [4] = assay: Inhibition of N-terminal His-tagged recombinant Hepatitis C virus subtype 1b N-terminal His-tagged expressed in Escherichia coli at 50 uM by liquid scintillation counting analysis relative to control; how it was run: as §1
[5] = Cytotoxicity against human HuH5.2 cells by MTS assay; assay type: cell-based, Huh-5-2
[6] = Selectivity index, ratio of CC50 for human HuH5.2 cells to EC50 for Hepatitis C virus subtype 1b; assay type: toxicity; conditions: read-out: Ratio CC50/EC50
How it was run: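 Ratio of CC50 (MTS, 72 h) to EC50 (luciferase replicon read-out), both measured in parallel in Huh 5-2 replicon cells.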

Hepatitis C virus [7] = assay: Binding affinity to Hepatitis C virus (isolate Con1) NS5B […] by surface plasmon resonance analysis; parameters: species or system Hepacivirus hominis
Hepatitis C virus [8] = assay: Inhibition of N-terminal His-tagged recombinant Hepatitis C virus subtype 1b N-terminal His-tagged expressed in Escherichia coli at non-toxic concentration by liquid scintillation counting analysis relative to control
How it was run: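 Recombinant NS5B genotype 1b (NIH1b) was His-tagged, C-terminally truncated by 21 residues, expressed in E. coli DH5α and purified on Ni-NTA. Products were TCA-precipitated on filters and counted by scintillation relative to the DMSO control. Compounds were screened at 50 µM.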

Hepatitis C virus [9] = assay: Antiviral activity against Hepatitis C virus subtype 1b infected in human Huh-9-13 cells assessed as inhibition of virus-induced cytopathic effect; assay type: functional, organism-based, Hepacivirus hominis; conditions: genotype 1b

| SMILES | EC50 (Hepatitis C virus [1]) | inhibition at 50 µM (Hepatitis C virus [3]) | inhibition at 50 µM (Hepatitis C virus [4]) | other results |
| --- | --- | --- | --- | --- |
| CS(=O)(=O)Nc1ccc(NC(=O)c2nn(-c3ccc([N+](=O)[O-])cc3)c3c2NS(=O)(=O)c2ccccc2-3)cc1 | 7.9 µM |  |  | IC50 (Hepatitis C virus [2]): 7.7 µM |
| CN1c2c(C(=O)Nc3ccc(N)cc3)nn(-c3cccc(F)c3)c2-c2ccccc2S1(=O)=O | 19 µM | 31.5% | 31.5% |  |
| CS(=O)(=O)Nc1ccc(NC(=O)c2nn(-c3ccccc3[N+](=O)[O-])c3c2NS(=O)(=O)c2ccccc2-3)cc1 | 17.8 µM |  |  | CC50 [5]: > 220 µM |
| CN1c2c(C(=O)Nc3ccc(NS(C)(=O)=O)cc3)nn(-c3ccccc3N)c2-c2ccccc2S1(=O)=O | 26 µM |  |  |  |
| CN1c2c(C(=O)Nc3ccc(NS(C)(=O)=O)cc3)nn(-c3ccc(F)cc3)c2-c2ccccc2S1(=O)=O | 23 µM |  |  |  |
| CN1c2c(C(=O)Nc3ccc(NS(C)(=O)=O)cc3)nn(-c3ccccc3F)c2-c2ccccc2S1(=O)=O | 6.4 µM |  |  |  |
| CS(=O)(=O)Nc1ccc(NC(=O)c2nn(-c3cccc([N+](=O)[O-])c3)c3c2NS(=O)(=O)c2ccccc2-3)cc1 | > 220 µM | 33.7% |  | selectivity ratio [6]: ≥ 1; CC50 [5]: > 220 µM; EC90 (Hepatitis C virus [1]): > 220 µM; Kd (Hepatitis C virus [7]): 14 µM |
| CS(=O)(=O)Nc1ccc(NC(=O)c2nn(-c3ccccc3)c3c2NS(=O)(=O)c2ccccc2-3)cc1 | 14 µM |  |  | CC50 [5]: > 239 µM |
| CN1c2c(C(=O)Nc3ccc(NS(C)(=O)=O)cc3)nn(-c3cccc(N)c3)c2-c2ccccc2S1(=O)=O | 9.2 µM | 45.8% | 45.8% |  |
| COC(=O)c1nn(-c2cccc(F)c2)c2c1N(C)S(=O)(=O)c1ccccc1-2 | 172 µM | 10.6% | 11% | inhibition (INH) (Hepatitis C virus [8]): 40% |
| CN1c2c(C(=O)Nc3ccc(NS(C)(=O)=O)cc3)nn(-c3cccc(F)c3)c2-c2ccccc2S1(=O)=O | 7.5 µM |  |  | EC50 (Hepatitis C virus [9]): 3.6 µM |
| CN1c2c(C(=O)Oc3ccc(NS(C)(=O)=O)cc3)nn(-c3cccc(F)c3)c2-c2ccccc2S1(=O)=O | 88 µM | 21.4% | 21% |  |
| CN1c2c(C(=O)Nc3ccc(NS(C)(=O)=O)cc3)nn(-c3ccc(N)cc3)c2-c2ccccc2S1(=O)=O | 12 µM |  |  |  |

From ChEMBL document CHEMBL2321648, “Structure-based discovery of pyrazolobenzothiazine derivatives as inhibitors of hepatitis C virus replication” (J Med Chem, 2013)
